Structures are written as SMILES. Calls of active or inactive are those of the source. The rule behind the calls is not given here.

The species named for assay [1] is Rattus norvegicus. Briefly: Percent change in body weight DMBA-induced hormone-dependent mammary carcinoma tumors in rats at 18 mg for 7 days. It counts as functional. The note with it: in the assay text read “at 1 mg” for “at 18 mg”. The essentials:
(§1)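 DMBA-induced, hormone-dependent mammary adenocarcinoma in SD rats. Rats bearing at least one tumor >140 mm² were placed in groups of ten. Compound was given sc as a single dose (mg/kg) daily Monday–Thursday and a double dose on Friday. Tumors were counted at the start and as new tumors; responses were scored as complete remission (not palpable), partial remission (≥50% reduction), no change or progression. Tumor area and body weight were recorded as % change.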

The species named for assay [2] is Rattus norvegicus. Briefly: Initial tumor number of DMBA-induced hormone-dependent mammary carcinoma in rats at 2 mg. It counts as functional. The essentials:
as §1

The species entered for a further assay is Mus musculus. Briefly: Vaginal cornification test in mice at 2.5 ug; predominant cellular component leucocytes (diestrus). The format is functional, organism-based.
For assay [3], the species on record is Rattus norvegicus. Briefly: Initial tumor number of DMBA-induced hormone-dependent mammary carcinoma in rats at 4 mg. The format is functional. In outline:
as §1

Assay [4] deals with T1, Estrogen receptor (Mus musculus) (UniProt O08537+P19785). Briefly: Antiestrogenic activity in uterotrophic test in mice at 25 ug (experiment 2). The format is functional. In outline:
(§2)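 Immature female NMRI mice, 20 days old (14.5 ± 1.2 g), randomly grouped 10 per group. Each received a daily sc injection for 3 days of 0.1 mL olive oil solution containing test compound, together with estrone to stimulate uterine growth. Uteri were removed 24 h after the last injection and weighed. Results are reported as % inhibition of the estrone-stimulated uterine weight gain, mean ± SD.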

For assay [5], the target named is T1, Estrogen receptor (Mus musculus). Put plainly: Antiestrogenic activity in uterotrophic test in mice at 0 ug (experiment 1). It counts as functional. In outline: as §2
The target is the same in assay [6]. Put plainly: Estrogenic activity in uterotrophic test in mice at 8 ug (experiment 1). The format is functional. The essentials:
(§3)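 Immature (20-day-old) female NMRI mice, 14.5 ± 1.2 g, randomized into groups of 10. Given the test compound sc daily for 3 days in 0.1 mL olive oil. Uteri removed 24 h after the last injection; uterine weight taken as the read-out, means ± SD. Dose in μg.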

The species entered for assay [7] is Rattus norvegicus. Put plainly: Final number of DMBA-induced hormone-dependent mammary carcinoma tumors in rats at 1 mg. It counts as functional. In outline: (§4)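 Sprague-Dawley rats carrying DMBA-induced, hormone-dependent mammary adenocarcinoma, at least one tumor >140 mm², were placed in groups of ten. Compounds were given sc, with doses in mg/kg: a single daily dose Monday to Thursday and a double dose on Friday. Ovariectomy served as a comparator group. New tumors arising during the test were counted.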

The species named for assay [8] is Rattus norvegicus. Briefly: Percent change in DMBA-induced hormone-dependent mammary carcinoma tumor area at 9 mg after 28 days. It counts as functional. In outline:
as §1

The species named for assay [9] is Rattus norvegicus. Put plainly: Final number of DMBA-induced hormone-dependent mammary carcinoma tumors in rats at 4.5 mg. The format is functional. The essentials:
as §4

The species named for assay [10] is Rattus norvegicus. Put plainly: Partial remission of DMBA-induced hormone-dependent mammary carcinoma tumors in rats at 2.25 mg. The format is functional. In outline:
as §1

Assay [11] has as its target T1, Estrogen receptor (Mus musculus). Put plainly: Antiestrogenic activity in uterotrophic test in mice at 0 ug. The format is functional. In outline: as §2
Assay [12] shares this target. Put plainly: Antiestrogenic activity in uterotrophic test in mice at 500 ug. The format is functional. The essentials: as §2
For assay [13] the target is unchanged. Put plainly: Estrogenic activity in uterotrophic test in mice at 1500 ug. It counts as functional. In outline: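 Uterine growth stimulation in immature female NMRI mice, 20 days old (14.5 ± 1.2 g), 10 per group. Test compound in 0.1 mL olive oil was given sc daily for 3 days. Uteri were excised 24 h after the final injection and weighed. Effect is reported as mean ± SD.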

Assay [14] shares this target. Briefly: Estrogenic activity in uterotrophic test in mice at 9 ug. The format is functional. The essentials: as §3
The species entered for assay [15] is Rattus norvegicus. Briefly: Percent change in DMBA-induced hormone-dependent mammary carcinoma tumor area at 4.5 mg after 28 days. The format is functional. In outline:
as §1

For assay [16], the target named is T1, Estrogen receptor (Mus musculus). Put plainly: Inhibitory activity in mouse uterine weight test at 500 ug. It counts as functional. In outline: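 Immature female NMRI mice, 20 days old (14.5 ± 1.2 g), in random groups of 10. They received sc injections daily for 3 days of 0.1 mL olive oil containing test compound, with estrone 0.1 μg given to stimulate uterine growth. Uteri were removed 24 h after the last injection and weighed (mean ± SD). Result is percent inhibition of the estrone-stimulated uterine weight gain.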

T1 sequence (O08537 whole entry, looked up): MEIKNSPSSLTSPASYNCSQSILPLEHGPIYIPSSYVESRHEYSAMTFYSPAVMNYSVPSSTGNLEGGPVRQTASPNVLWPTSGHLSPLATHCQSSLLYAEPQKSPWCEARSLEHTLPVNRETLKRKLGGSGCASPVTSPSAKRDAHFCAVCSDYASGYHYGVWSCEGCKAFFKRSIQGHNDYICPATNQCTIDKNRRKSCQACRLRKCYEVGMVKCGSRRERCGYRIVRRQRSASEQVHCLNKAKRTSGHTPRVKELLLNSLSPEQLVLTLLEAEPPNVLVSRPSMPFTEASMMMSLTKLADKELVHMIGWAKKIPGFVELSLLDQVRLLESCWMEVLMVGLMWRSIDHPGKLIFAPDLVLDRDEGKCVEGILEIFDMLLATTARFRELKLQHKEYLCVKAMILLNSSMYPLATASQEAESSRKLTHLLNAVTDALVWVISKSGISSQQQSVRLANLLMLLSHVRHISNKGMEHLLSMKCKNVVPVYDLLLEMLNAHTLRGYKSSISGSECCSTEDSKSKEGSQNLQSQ
T1 sequence (P19785 whole entry, looked up): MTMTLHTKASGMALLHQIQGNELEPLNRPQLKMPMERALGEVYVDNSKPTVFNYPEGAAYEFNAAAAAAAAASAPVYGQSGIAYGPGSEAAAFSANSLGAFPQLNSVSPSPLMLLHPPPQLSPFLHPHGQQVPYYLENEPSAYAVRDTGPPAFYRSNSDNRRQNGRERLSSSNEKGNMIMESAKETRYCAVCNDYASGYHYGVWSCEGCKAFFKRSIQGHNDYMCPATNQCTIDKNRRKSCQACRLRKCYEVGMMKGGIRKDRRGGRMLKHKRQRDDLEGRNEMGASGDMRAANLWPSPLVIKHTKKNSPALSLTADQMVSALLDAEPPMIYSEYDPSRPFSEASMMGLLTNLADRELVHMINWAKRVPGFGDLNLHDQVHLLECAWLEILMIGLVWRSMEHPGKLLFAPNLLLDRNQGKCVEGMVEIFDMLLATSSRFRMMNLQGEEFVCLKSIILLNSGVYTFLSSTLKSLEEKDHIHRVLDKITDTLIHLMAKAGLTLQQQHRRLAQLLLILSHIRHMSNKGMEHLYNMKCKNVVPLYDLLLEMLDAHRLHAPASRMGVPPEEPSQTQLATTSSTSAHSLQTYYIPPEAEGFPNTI

Consider `CCC(c1cccc(O)c1)C(CC)c1cccc(O)c1` (stereo in doubt; 20), for which the Change in the assay listed under Rattus norvegicus [1] is -1.6%. Besides, the No. of tumors is listed as 30 in the assay listed under Rattus norvegicus [2], 37 in the assay listed under Rattus norvegicus [3] and 37 in the assay filed under Rattus norvegicus [7]. In addition, the result in the assay filed under Mus musculus was inactive. Moreover, the results for the Effect in [4], in [5] and in assay [6] were 28.1, 12.5 and 14.4, respectively.

With `CCCC(c1cccc(O)c1)C(CCC)c1cccc(O)c1` (configuration not stated), the results for the Change in the assay filed under Rattus norvegicus [8] and in the assay filed under Rattus norvegicus [15] were -24% and 109%, respectively. For the same molecule, the No. of tumors in the assay listed under Rattus norvegicus [9] came to 6. The Tumors in the assay listed under Rattus norvegicus [10] was 8%. Further, the Effect in [11] worked out at 9.9; in assay [12] it was 23.9; in assay [13], 28; in assay [14], 13.9. Besides, the inhibition (as a rule, the change of the read-out against control, counted positive when it falls) in assay [16] was 50%.
